Source: PubChem (Broad Institute)
Compounds with a hit are over-represented: about 5.9% of the library has one in this group of screens.
T cruzi growth-1: T. cruzi intracellular proliferation inhibitors, primary screen, cell-based, beta-gal Tulahuen parasites, NIH3T3 host, luminescence; AID 624255, 2012; T. cruzi beta-gal in NIH3T3, GalScreen luminescence, 90 h; inhibition, % at 8.34 µM; hit rate 5.9% among 77,000;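 active means mean inhibition above about 93%, with at least 55% of replicates each passing it, limit read from the data, passing the limit was not always enough; inconclusive means only one of those two conditions holds; inactive means neither condition holds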
GASC1 inh: inhibitors of GASC-1 (KDM4C) histone demethylase, primary screen, biochemical, single concentration HTS; GST-KDM4C 2-372, H3K9me3 peptide, LANCE TR-FRET; AID 720574, 2013; inhibition, % at 12.5 µM; hit rate 0.15% among 96,000; Lysine-specific demethylase 4C (Homo sapiens), Q9H3R0;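 active means mean replicate inhibition above about 25%, with at least 55% of replicates also reaching it, limit read from the data, passing the limit was not always enough; inconclusive means only one of those two conditions met; inactive means neither condition met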
Target sequence (Q9H3R0 2-372 limits assumed): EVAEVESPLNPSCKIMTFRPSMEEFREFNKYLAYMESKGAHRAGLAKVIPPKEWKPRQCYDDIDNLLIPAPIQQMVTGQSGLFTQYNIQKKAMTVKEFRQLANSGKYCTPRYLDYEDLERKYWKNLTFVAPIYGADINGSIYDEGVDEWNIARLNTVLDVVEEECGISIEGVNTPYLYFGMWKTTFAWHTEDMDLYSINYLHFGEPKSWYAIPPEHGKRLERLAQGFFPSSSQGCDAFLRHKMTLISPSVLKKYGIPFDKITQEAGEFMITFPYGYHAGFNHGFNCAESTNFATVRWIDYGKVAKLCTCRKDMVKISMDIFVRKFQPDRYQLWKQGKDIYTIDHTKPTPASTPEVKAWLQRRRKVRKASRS
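System: N-terminal GST-fused human GASC-1 (KDM4C) fragment, residues 2-372; amount: enzyme final amount 10 nM; incubation: reaction 30 min RT, detection step 1 h RT; medium: HEPES buffer, pH 7.5, plus ascorbate; technique: LANCE TR-FRET, Eu antibody, ULight-streptavidin, EDTA, ex 340 nm, em 618/671 nm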
IDH1 mut inh: inhibitors of IDH1 R132H reductase, primary screen, biochemical, plate reader, single point; Isocitrate dehydrogenase [NADP] cytoplasmic (Homo sapiens), O75874; diaphorase/resazurin fluorescence, 60 min; inhibition, % at 10 µM; hit rate 0.18% among 70,000; AID 624101, 2012; in the data active means inhibition above about 34%; inconclusive means no clear call, values can overlap the other calls; inactive means below about 11%;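 further: 0% = DMSO and 100% = no enzyme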
Pf Dd2 growth: P. falciparum Dd2 growth inhibitors, primary screen, SYBR Green fluorescence, single dose replicates; 72 h; hits give low values; activity change, % at 10 µM; hit rate 2.3% among 94,000; AID 1159554, 2015; in the data active means activity change below about -80%; inconclusive means no clear call, values can overlap the other calls
T cruzi growth-2: T. cruzi intracellular proliferation inhibitors, confirmation, cell-based, NIH3T3 host, beta-gal parasite, luminescence, cherry-pick; shares compounds with T cruzi growth-1; T. cruzi beta-gal in NIH3T3, GalScreen luminescence, 90 h; inhibition, % at 8.35 µM; hit rate 72% among 5,600; AID 651739, 2012;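 active means mean replicate inhibition above about 95% and at least 55% of replicates individually reaching it, limit read from the data; inconclusive means only one of the two criteria is met; inactive means neither criterion is met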
T cruzi growth-3: inhibitors of intracellular T. cruzi replication, confirmation, NIH3T3 host cells, beta-gal parasites, cherry-pick, set 2; inhibition, % at 2.09 µM; AID 651740, 2012; T. cruzi beta-gal in NIH3T3, GalScreen luminescence, 90 h; hit rate 21% among 5,600; shares compounds with T cruzi growth-1;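 active means mean inhibition above about 95%, with at least 55% of replicates also reaching it, limit read from the data; inconclusive means meets just one of the two conditions; inactive means meets neither condition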;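 further: plate controls were neutral control median for no effect and positive control median for full effect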
NIH3T3 tox: cytotoxicity in mouse NIH/3T3 fibroblasts, confirmation, cytotoxicity control for T. cruzi proliferation inhibitor project, cell-based, cherry-pick, single point. shares compounds with T cruzi growth-1. NIH/3T3 viability, CellTiter-Glo ATP luminescence, 90 h. cytotoxicity (signal decrease), % at 8.35 µM. hit rate 14% among 5,600. AID 651742, 2012;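 active means mean signal decrease across replicates above about 35% based on untreated-well scatter, with enough replicates individually passing, limit read from the data; inconclusive means no rule stated though some were filed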;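 further: 0% = median of neutral control wells and 100% = median of positive control wells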
3T3 cytotox 2: NIH/3T3 fibroblast cytotoxicity, confirmation, cytotoxicity control, cell-based, cherry-pick, single point, set 2. inhibition, % at 24.9 µM. hit rate 56% among 5,600. NIH/3T3 viability, CellTiter-Glo ATP luminescence, 90 h. AID 651744, 2012. shares compounds with T cruzi growth-1;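 active means mean loss of cell viability signal at or above a set limit, and enough replicates individually reaching it; inconclusive means meets only the mean limit or only the replicate share; inactive means meets neither condition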;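 further: 0% = median of neutral control wells and 100% = median of positive control wells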
Starred values were filed as active, the others as inactive; ? = inconclusive; . = not tested or not shown.

SMILES | T cruzi growth-1 | GASC1 inh | IDH1 mut inh | Pf Dd2 growth | T cruzi growth-2 | T cruzi growth-3 | NIH3T3 tox | 3T3 cytotox 2
C[C@@H]1CCCCO[C@H](CN(C)C(=O)Cc2ccccc2)[C@@H](C)CN([C@@H](C)CO)C(=O)c2cc(N(C)C)ccc2O1 | 97* | 0 | -2 | -22 | 46 | 27 | -40 | -13
C[C@@H]1CN([C@@H](C)CO)C(=O)c2cc(NC(=O)Nc3cccc4ccccc34)ccc2O[C@@H](C)CCCCO[C@@H]1CN(C)Cc1ccc(C(F)(F)F)cc1 | ? | -4 | . | -88* | 107* | 111* | 2 | 20
O=C(Nc1ccccc1)N1CCCCN2[C@H](CO)[C@H](c3ccc(-c4ccccc4)cc3)[C@@H]2C1 | 112* | 0 | . | -33 | 109* | 32 | -14 | 13
O=C(NC[C@@H]1CC[C@@H]2[C@@H](CN2C(=O)NC2CCCC2)O1)c1ccc2c(c1)OCO2 | . | . | . | 19 | . | . | . | .
CC(C)C#Cc1ccc2c(c1)O[C@@H](CN(C)Cc1ccccc1)[C@@H](C)CN([C@H](C)CO)S2(=O)=O | 111* | 0 | 0 | -39 | 107* | 79 | 2 | 104*
COc1ccc(NC(=O)Nc2ccc3c(c2)C(=O)N([C@@H](C)CO)C[C@H](C)[C@H](CN(C)C(=O)Cc2ccccc2)OCCCC[C@H](C)O3)cc1 | ? | 0 | . | -66 | 112* | -4 | -10 | 3
COc1ccc(C)cc1N(CC(=O)Nc1cccc(Cl)c1Cl)S(C)(=O)=O | . | . | 0 | . | . | . | . | .
O=C(c1cccc(F)c1)N1CCCCN2[C@@H](CO)[C@H](c3ccc(-c4ccccc4)cc3)[C@@H]2C1 | 103* | -1 | . | -11 | 105* | 53 | 24 | 91*
CC(C)C#Cc1ccc([C@H]2[C@@H](CO)N3CCCCN(C(=O)NC(C)C)C[C@H]23)cc1 | 102* | 0 | . | -3 | 111* | 87 | 0 | 49*
C[C@H](CO)N1C[C@H](C)[C@H](CN(C)C(=O)Cc2ccccc2)OCCCC[C@H](C)Oc2ccc(N(C)C)cc2C1=O | 104* | 2 | -1 | -39 | ? | 25 | -10 | -23
CS(=O)(=O)N(CC(=O)Nc1ccccc1C(F)(F)F)c1cc(Cl)c(Cl)cc1Cl | . | . | 0 | . | . | . | . | .
C[C@H](CO)N1C[C@H](C)[C@@H](CN(C)S(=O)(=O)c2cccs2)OCCCC[C@H](C)Oc2ccc(NC(=O)Nc3ccc(C(F)(F)F)cc3)cc2C1=O | 97* | 1 | -1 | -46 | 102* | 117* | 33 | 26*
O=C(C[C@H]1CC[C@@H]2[C@H](COC[C@@H](O)CN2Cc2cccc(Cl)c2)O1)NCC1CCCCC1 | 111* | 0 | . | . | 51 | -22 | 5 | -6
O=C(NC[C@H]1N[C@H](CO)[C@@H]1c1ccc(C2=CCCCC2)cc1)c1cccc(F)c1 | 85 | -4 | . | -19 | . | . | . | .
COC(=O)[C@@]1(Cc2ccccc2CN=[N+]=[N-])N=C(c2ccc(OCCCO)cc2)O[C@H]1c1ccccc1CN=[N+]=[N-] | . | . | 0 | . | . | . | . | .
CC(=O)OCC(=O)[C@@]1(O)CCC2C3CC[C@@H]4C[C@H](OC(C)=O)CC[C@]4(C)C3C(=O)C[C@@]21C (stereo not given in full) | . | . | 0 | . | . | . | . | .
Cc1ccccc1OCC(=O)Nc1cccc(NC(=O)c2ccc(C(C)(C)C)cc2)c1 | . | . | 0 | . | . | . | . | .
C[C@H](CO)N1C[C@H](C)[C@H](CN(C)Cc2cccc(C(=O)O)c2)OCc2ccccc2-c2c(n(C)c3ccccc23)C1=O | -16 | 0 | -10 | 49 | . | . | . | .
C[C@@H]1CN([C@H](C)CO)S(=O)(=O)c2ccc(C#Cc3cccc(F)c3)cc2O[C@H]1CN(C)S(=O)(=O)c1ccccc1F | 111* | 0 | 0 | -76 | 109* | 106* | 32 | 35*
C[C@@H]1CN([C@H](C)CO)C(=O)c2cc(C#CCC3CCCC3)cnc2O[C@H]1CN(C)C(=O)CC1CC1 | ? | -1 | -1 | -52 | 96* | 23 | 19 | 83*
C[C@@H]1CN([C@@H](C)CO)C(=O)c2c(c3ccccc3n2C)-c2ccccc2CO[C@H]1CN(C)Cc1cccnc1 | 92 | 0 | . | -28 | . | . | . | .
C[C@@H]1CN([C@H](C)CO)C(=O)c2cc(NC(=O)Nc3ccc(F)cc3)ccc2O[C@@H]1CN(C)Cc1ccc(-c2ccccc2)cc1 | ? | 1 | 0 | 7 | 95* | 89 | 111* | 106*
C[C@@H]1CN([C@@H](C)CO)C(=O)c2cc(NC(=O)Nc3ccccc3)ccc2O[C@@H](C)CCCCO[C@@H]1CN(C)S(=O)(=O)c1ccccc1 | -16 | 1 | 0 | -67 | . | . | . | .
CCCNC(=O)N1[C@H](CO)[C@@H](c2ccc(C3=CCCCC3)cc2)[C@@H]1C#N | 105* | -2 | . | -27 | 90 | 64 | 6 | 20
COc1ccccc1C#Cc1ccc2c(c1)O[C@H](CN(C)Cc1ccncc1)[C@@H](C)CN([C@H](C)CO)S2(=O)=O | 123* | 13 | 0 | -60 | 97* | 102* | 11 | 71*
COc1cc(C(=O)NC2(C(F)(F)F)C(=O)N(CC3CCCO3)C3=C2C(=O)CC(C)(C)C3)cc(OC)c1OC (stereo not given) | . | . | 0 | . | . | . | . | .
O=C(NC1CCCC1)N1CCCCN2[C@H](CO)[C@H](c3ccc(-c4cncnc4)cc3)[C@@H]2C1 | 102* | 1 | . | -10 | 20 | 0 | 11 | 10
Cc1ccc(S(=O)(=O)Nc2ccc3c(c2)C(=O)N([C@H](C)CO)C[C@H](C)[C@@H](CN(C)S(=O)(=O)c2ccc(C)cc2)OCCCC[C@H](C)O3)cc1 | 98* | 0 | . | -67 | 97* | 54 | 75* | 59*
COc1ccc(-c2ccc([C@H]3[C@@H](CO)N4CCCCN(C(=O)c5ccc6c(c5)OCO6)C[C@@H]34)cc2)cc1 | 118* | 0 | . | -44 | 107* | 93 | 46* | 43*
